# Screens deposited in PubChem BioAssay by Johns Hopkins Ion Channel Center.
# Compounds with a hit are over-represented: about 3.5% of the library has one in this group of screens.
# MrgX1 PAM: positive allosteric modulators of MrgX1, primary screen, HEK293 cells, Fluo-4 calcium flux. FDSS; stronger effect = higher value. B-score at 10 µM. 0.63% of 310,000 active. AID 588675, 2011;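 active means plate-corrected calcium response at least 3 library SD above typical, normal starting fluorescence, not activating the receptor alone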;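 further: compound read alongside a low EC10 to EC30 dose of BAM8-22 agonist; peak minus trough fluorescence over baseline measured at the second addition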
# Target sequence (Q96LB2 whole entry, looked up): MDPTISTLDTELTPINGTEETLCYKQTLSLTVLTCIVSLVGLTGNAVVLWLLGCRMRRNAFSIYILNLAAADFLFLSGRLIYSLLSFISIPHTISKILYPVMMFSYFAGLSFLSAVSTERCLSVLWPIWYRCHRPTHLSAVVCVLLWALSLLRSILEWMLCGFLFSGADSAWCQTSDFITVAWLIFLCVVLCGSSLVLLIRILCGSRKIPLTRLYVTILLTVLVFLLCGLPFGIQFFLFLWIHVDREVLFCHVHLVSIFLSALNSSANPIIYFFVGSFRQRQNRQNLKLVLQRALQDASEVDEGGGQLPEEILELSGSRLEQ
# MrgX1 antagonist: antagonists of human MrgX1 receptor, primary screen, HEK293 cells, Fluo-4 calcium flux; BAM8-22 antagonism; stronger effect = lower value; B-score at 10 µM; 1.3% of 310,000 active;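 active means calcium-response B-score plate-corrected more than 3 library SD below zero, starting fluorescence within 5 deviations, no agonist response on first addition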;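 further: peak minus trough fluorescence over baseline after final BAM8-22 challenge near maximal dose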
# RGS4 act: RGS4 potentiators or activators, primary screen, cell-based, HEK293 M3R inducible RGS4, calcium flux | B-score at 10 µM | carbachol calcium flux Fluo4; stronger effect = lower value | 0.92% of 310,000 active | AID 463111, 2010;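 active means B-score of the integrated calcium signal more than 4 SD below the library mean, with starting fluorescence not abnormally high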;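 further: negative B-score means reduced calcium response which marks RGS4 activation or potentiation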
#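 Material: M3R-expressing HEK293 line, RGS4 induced by doxycycline | Schedule: Overnight RGS4 induction, 30 min dye load 37 °C, 20 min compound RT | Measured by: Fluo4 fluorescence kinetic imaging of calcium | Read-out: Integrated calcium ratio converted to B score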
# RGS4 block: RGS4 inhibitors, primary screen, cell-based, HEK293 M3R inducible RGS4, calcium flux | Fluo-4 calcium flux; stronger effect = higher value; triggered by carbachol at its EC20 | 0.45% of 310,000 active | AID 463165, 2010 | B-score at 10 µM;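 active means B-score, a plate-corrected calcium signal, over three deviations above library mean, with baseline fluorescence within five deviations of library mean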;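 further: RGS4 expression induced by doxycycline in cells with stable M3 receptor; B-score is computed from the integrated fluorescence ratio over baseline after carbachol; higher B-score means a larger calcium signal and so more RGS4 inhibition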
# Target sequence (P49798 whole entry, looked up): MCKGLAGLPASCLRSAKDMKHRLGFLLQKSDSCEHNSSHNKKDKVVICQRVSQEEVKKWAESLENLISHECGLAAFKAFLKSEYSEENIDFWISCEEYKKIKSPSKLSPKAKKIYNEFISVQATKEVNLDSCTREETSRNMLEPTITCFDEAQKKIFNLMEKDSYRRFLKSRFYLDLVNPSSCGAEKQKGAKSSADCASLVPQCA
# MrgX1 ag: agonists of human MrgX1 receptor, primary screen, HEK293 cells, Fluo-4 calcium flux; 0.44% of 310,000 active; B-score at 10 µM; Fluo-4 calcium fluorescence, agonist mode; stronger effect = higher value; Mas-related G-protein coupled receptor member X1 (Homo sapiens), Q96LB2;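 active means calcium response B-score plate-corrected fluorescence ratio at least 3 library SD, with starting fluorescence B-score inside 5 SD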
#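 Test system: HEK293 cells stably expressing human MrgX1 receptor; Input: fifteen thousand cells per well; Dosing: compound delivered in addition one of three; Schedule: overnight seeding, then 1 h dark dye loading; Technique: Fluo-4 NW calcium fluorescence; Measure: B-scored fluorescence response ratio; Controls: positive and negative controls per plate.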
# MrgX1 allo conf: MrgX1 positive allosteric modulators, duplicate retest, confirmation, HEK293 cells, Fluo-4 calcium flux. shares compounds with MrgX1 PAM. Fluo-4 calcium fluorescence, FDSS. activation (ratio percentage), % at 10 µM. 13% of 1,200 active. AID 602413, 2012;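 active means ratio at least 3 SD above the weak peptide control, stable starting fluorescence, no direct agonism earlier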;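 further: compound followed by low BAM8-22 agonist challenge near EC20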
# HEK293 Ca flux: nonspecific calcium signal in parental HEK293, confirmation, counter-screen for MrgX1 antagonist project, parental HEK293 cells, Fluo-4 calcium flux | shares compounds with MrgX1 antagonist | 2% of 4,000 active | fluorescence ratio F(max-min)/F0 at 10 µM | AID 624111, 2012 | Fluo-4 calcium fluorescence, FDSS;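 active means duplicate-averaged calcium fluorescence ratio at least three times the standard deviation of buffer wells, a nonspecific response in parental cells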
# HEK293 Ca counter: calcium response in parental HEK293 cells, primary screen, counter-screen for MrgX1 allosteric activator project, cell-based, Fluo-4 calcium flux, duplicate. fluorescence ratio F(max-min)/F0 at 10 µM. Fluo-4 fluorescence ratio; stronger effect = higher value. shares compounds with MrgX1 antagonist. 0.4% of 4,000 active. AID 624114, 2012;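 active means calcium fluorescence ratio, averaged over duplicates, at least 3 SD of the buffer-well ratio, meaning a nonspecific response in receptor-free cells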;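 further: untransfected parental HEK293 lacking MrgX1 used as counterscreen for MrgX1 allosteric activators; fluorescence change taken during the second addition on a kinetic imager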
# HEK293 Ca cntr2: calcium response in parental HEK293 cells, primary screen, counter-screen for MrgX1 agonist project, cell-based, Fluo-4 calcium flux, duplicate, agonist mode | Fluo-4 calcium fluorescence (FDSS); stronger effect = higher value | fluorescence ratio F(max-min)/F0 at 10 µM | AID 624115, 2012 | 8.7% of 4,000 active | shares compounds with MrgX1 antagonist;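 active means calcium fluorescence ratio at least three times the spread of buffer wells, meaning a non-specific response in parental cells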
# * = called active by the depositor; i = inactive; nt = no result shown.
SMILES,MrgX1 PAM,MrgX1 antagonist,RGS4 act,RGS4 block,MrgX1 ag,MrgX1 allo conf,HEK293 Ca flux,HEK293 Ca counter,HEK293 Ca cntr2
Cc1cc(NC2CCCC2)n2nc(C)c(-c3ccccc3)c2n1,6.77*,i,i,i,i,i,i,i,i
COc1ccccc1OCC(=O)Nc1ccc(NC(=O)COc2ccccc2OC)cc1,i,i,i,i,i,nt,nt,nt,nt
CCOc1ccccc1N(CC(=O)NC1CCCCC1)S(=O)(=O)c1ccc(C)cc1,9.19*,i,i,i,i,i,i,i,i
O=C(c1cc2nc(-c3ccc(F)cc3)cc(C(F)(F)F)n2n1)N1CCCCC1c1cccnc1 (stereo unspecified),7.1*,i,i,i,i,i,i,i,i
CC(C)Sc1nc(N)nc(-c2cccs2)c1C#N,9.05*,i,i,i,i,i,i,i,i
CCCc1c(C(=O)N/N=C/c2cccnc2)nnn1-c1nonc1N,i,i,i,i,i,nt,nt,nt,nt
COCCCn1c(C)nnc1SCC(=O)Nc1cccc(C)c1,i,i,i,i,i,nt,nt,nt,nt
Cc1ccccc1Nc1ncnc2c1cnn2-c1ccccc1,11.5*,i,i,i,i,i,i,i,i
CCC1C(=O)NCCN1Cc1nc(-c2ccc(C)s2)oc1C (stereo unspecified),i,i,i,i,i,nt,nt,nt,nt
COc1ccccc1NC(=O)C(C)Nc1ccc(C)c(Cl)c1 (stereo unspecified),6.87*,i,i,i,i,i,i,i,i
CN(Cc1ccc(N(C)C)cc1)C(=O)c1cc2ccccc2o1,12.4*,i,i,i,i,8.2%*,i,i,i
CCNC(=O)OCC12CC3CC(CC(C3)C1)C2,9.76*,i,i,i,i,i,i,i,i
O=C(CCc1ccccc1)NC(=S)Nc1cccc(Br)c1,8.95*,i,i,i,i,i,i,i,i
CC1CCCCN1C(=O)c1c(Cl)cnn1C (stereo unspecified),i,i,i,i,i,nt,nt,nt,nt
CNC(=O)CC1C(=O)N(c2ccc(Cl)cc2)C(=S)N1CCc1ccc(OC)c(OC)c1 (stereo unspecified),10.3*,i,i,i,i,i,i,i,i
CC1(C)c2ccccc2N(CC(N)=O)C12C=Cc1ccccc1O2 (stereo unspecified),6.78*,i,i,i,i,i,i,i,i
Cc1cc(C)c(NC(=S)N(CCCN2CCOCC2)Cc2cccnc2)c(C)c1,i,i,i,i,i,nt,nt,nt,nt
O=C1N=c2ccccc2=C1c1sc(NS(=O)(=O)c2ccccc2)nc1O,20.9*,i,i,i,i,i,i,i,i
CN(C)CCn1c(=S)[nH]c2ncccc2c1=O,12.7*,i,i,i,i,i,i,i,i
OCCCCCNc1ncnc2ccccc12,22.5*,i,i,i,i,i,i,i,i
COC(=O)C1(CCSC)NC(c2ccc(O)c(OC)c2)C2C(=O)N(c3ccc(C)cc3)C(=O)C21 (stereo unspecified),i,i,i,i,i,nt,nt,nt,nt
c1nc(N2CCC3(CC2)OCCO3)c2c3c(sc2n1)CCCC3,17*,i,i,i,i,i,i,i,i
FC(F)(F)c1cc(C(F)(F)F)c2ccc(N3CCN(c4ccc(Cl)cc4)CC3)nc2n1,i,i,i,i,i,nt,nt,nt,nt
COc1cccc(CN(C)C(=O)c2ccc(NC(=O)CC3SC(N4CCCC4)=NC3=O)cc2)c1OC (stereo unspecified),i,i,i,i,i,nt,nt,nt,nt
Cc1cccc(/C=C2/Sc3ccc(C(=O)N4CCOCC4)cc3NC2=O)c1,23.3*,i,i,i,i,i,i,i,i
SMILES,MrgX1 PAM,MrgX1 antagonist,RGS4 act,RGS4 block,MrgX1 ag,MrgX1 allo conf,HEK293 Ca flux,HEK293 Ca counter,HEK293 Ca cntr2
COc1ccc(S(=O)(=O)N2CCOC2CNC(=O)C(=O)NCC(C)C)cc1 (stereo unspecified),i,i,i,i,i,nt,nt,nt,nt
CCCc1nc(SCC(=O)O)c2sc(=S)n(-c3ccccc3)c2n1,i,i,i,i,i,nt,nt,nt,nt
C=CCN(CC=C)C(=S)NC(=O)c1ccc(C)c(Br)c1,8.32*,i,i,i,i,i,i,i,i
O=C(Nn1c(-c2ccncc2)nc2ccccc2c1=O)c1ccccc1Br,i,i,i,i,i,nt,nt,nt,nt
Cc1cc(C)n(C(=O)CNc2ccc(C)c(C)c2)n1,8.56*,i,i,i,i,i,i,i,i
CCOc1ccc(NC(=O)NC(=O)N(C(C)C)S(C)(=O)=O)cc1,10*,i,i,i,i,i,i,i,i
COc1ccc(/C=C(/NC(=O)c2ccc([N+](=O)[O-])cc2)C(=O)NC(C)(C)C)cc1,i,i,i,i,i,nt,nt,nt,nt
O=C(Nc1ccc(C(=O)NC2CCCCC2)cc1)c1cccnc1,10.2*,i,i,i,i,i,i,i,i
